Test results published in ChEMBL document CHEMBL4257484, “Membrane-active antimicrobial poly(amino-modified alkyl) β-cyclodextrins synthesized via click reactions” (Medchemcomm, 2018).
Converted amounts (≈) assume the structure as drawn.

Assays:
Streptococcus agalactiae = assay: Antibacterial activity against drug-resistant Streptococcus agalactiae B1 after 18 to 20 hrs by agar dilution method; format: functional
In short: (§1)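 Agar dilution per CLSI. Overnight broth cultures were diluted 100-fold, and one loopful (about 10^5 to 10^4 CFU) was spotted onto agar plates containing the CD. Growth was scored after 18–20 h at 37 °C. MIC values are in µM.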

Staphylococcus aureus [1] = assay: Induction of membrane disruption in methicillin-sensitive Staphylococcus aureus FDA 209P assessed as increase in K+ efflux after 30 mins; format: functional; conditions: 0.5 h, read-out: ED50 (the source's name)
In short: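 S. aureus washed twice and suspended at 2 × 10^9 cells per cm3 in 100 mM choline chloride/50 mM Mops-Tris, pH 7.2, then exposed to compound at 37 °C for 30 min. Released K+ was measured in the centrifuged supernatant with a K+-selective electrode. Melittin (10 µM) defined 100% efflux, and ED50 is the concentration giving 50% efflux.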

[2] = Hemolytic activity in rabbit RBC at 20 uM after 20 mins relative to control; format: ADME, cell-based, Oryctolagus cuniculus, Erythrocyte; conditions: rabbit red blood cells (erythrocytes), read-out: Activity
In short: (§2)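 Rabbit erythrocytes suspended in 150 mM NaCl/10 mM Hepes-NaOH, pH 7.4, at 0.5% hematocrit (final) and incubated with compound at 37 °C. The table footnote gives 20 min; the methods section gives 30 min. Hemolysis was read as absorbance at 540 nm, with 50 µM lysolecithin defining 100% hemolysis.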

[3] = Hemolytic activity in rabbit RBC at 2 uM after 20 mins relative to control; format: ADME, cell-based, Oryctolagus cuniculus, Erythrocyte; conditions: rabbit red blood cells (erythrocytes), read-out: Activity; in short: as §2
Enterococcus faecalis [4] = assay: Antibacterial activity against vancomycin-resistant Enterococcus faecalis MS29016 after 18 to 20 hrs by agar dilution method; format: functional; in short: as §1
Staphylococcus aureus [5] = assay: Antibacterial activity against Staphylococcus aureus FDA 209P assessed as decrease in cell viability after 30 mins by colony counting method; format: functional; conditions: 0.5 h
In short: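 S. aureus washed twice and suspended at 2 × 10^9 cells per cm3 in 100 mM choline chloride/50 mM Mops-Tris, pH 7.2. Exposed to CD at 37 °C for 30 min. An aliquot was diluted in physiological saline, plated on polypeptone/yeast extract/NaCl agar and incubated overnight at 37 °C. Viability was taken from colony counts; LC50 is the concentration giving 50% viability.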

[6] = Hemolytic activity in rabbit RBC at 5 uM after 20 mins relative to control; format: ADME, cell-based, Oryctolagus cuniculus, Erythrocyte; conditions: rabbit red blood cells (erythrocytes), read-out: Activity; in short: as §2
[7] = Hemolytic activity in rabbit RBC at 50 uM after 20 mins relative to control; format: ADME, cell-based, Oryctolagus cuniculus, Erythrocyte; conditions: rabbit red blood cells (erythrocytes), read-out: Activity; in short: as §2
Enterococcus faecium = assay: Antibacterial activity against drug-resistant Enterococcus faecium MS29120 after 18 to 20 hrs by agar dilution method; format: functional; in short: as §1
Staphylococcus aureus [8] = assay: Antibacterial activity against methicillin-sensitive Staphylococcus aureus FDA 209P after 20 hrs by liquid microdilution method; format: functional
In short: (§3)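 Two-fold serial dilutions of compound in Mueller–Hinton broth, inoculated with 1 × 10^4 cells and cultured at 37 °C for 20 h in microtiter wells.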

[9] = Lipophilicity, log P of the compound; format: physicochemical; conditions: octanol/water
Escherichia coli = assay: Antibacterial activity against drug-sensitive Escherichia coli K-12 W3110 after 20 hrs by liquid microdilution method; format: functional; conditions: K-12 substr. W3110, 20 h; in short: as §3
[10] = Hemolytic activity in rabbit RBC at 1 uM after 20 mins relative to control; format: ADME, cell-based, Oryctolagus cuniculus, Erythrocyte; conditions: rabbit red blood cells (erythrocytes), read-out: Activity; in short: as §2
Salmonella typhimurium = assay: Antibacterial activity against drug-sensitive Salmonella typhimurium LT2 after 20 hrs by liquid microdilution method; format: functional, Salmonella enterica subsp. enterica serovar Typhimurium; conditions: Salmonella enterica, LT2, 20 h; in short: as §3
Pseudomonas aeruginosa = assay: Antibacterial activity against drug-sensitive Pseudomonas aeruginosa PAO1 after 20 hrs by liquid microdilution method; format: functional; conditions: PAO1, 20 h; in short: as §3
[11] = Hemolytic activity in rabbit RBC at 10 uM after 20 mins relative to control; format: ADME, cell-based, Oryctolagus cuniculus, Erythrocyte; conditions: rabbit red blood cells (erythrocytes), read-out: Activity; in short: as §2
Staphylococcus aureus [12] = assay: Antibacterial activity against methicillin-resistant Staphylococcus aureus MS29202 after 18 to 20 hrs by agar dilution method; format: functional; in short: as §1
Bacillus subtilis = assay: Antibacterial activity against drug-sensitive Bacillus subtilis 168 after 20 hrs by liquid microdilution method; format: functional; conditions: subsp. subtilis str. 168, 20 h; in short: as §3
Enterococcus faecalis [13] = assay: Antibacterial activity against drug-resistant Enterococcus faecalis MS29030 after 18 to 20 hrs by agar dilution method; format: functional; in short: as §1

SMILES | MIC (Streptococcus agalactiae) | EC50 (Staphylococcus aureus [1]) | hemolysis at 20 min, 20 µM [2] | hemolysis at 20 min, 2 µM [3] | MIC (Enterococcus faecalis [4]) | LC50 (Staphylococcus aureus [5]) | hemolysis at 20 min, 5 µM [6] | hemolysis at 20 min, 50 µM [7] | MIC (Enterococcus faecium) | MIC (Staphylococcus aureus [8]) | logP [9] | MIC (Escherichia coli) | hemolysis at 20 min, 1 µM [10] | MIC (Salmonella typhimurium) | MIC (Pseudomonas aeruginosa) | hemolysis at 20 min, 10 µM [11] | MIC (Staphylococcus aureus [12]) | MIC (Bacillus subtilis) | MIC (Enterococcus faecalis [13])
CCCCNCc1cn(C[C@H]2O[C@@H]3O[C@H]4[C@H](O)[C@@H](O)[C@@H](O[C@H]5[C@H](O)[C@@H](O)[C@@H](O[C@H]6[C@H](O)[C@@H](O)[C@@H](O[C@H]7[C@H](O)[C@@H](O)[C@@H](O[C@H]8[C@H](O)[C@@H](O)[C@@H](O[C@H]9[C@H](O)[C@@H](O)[C@@H](O[C@H]2[C@H](O)[C@H]3O)O[C@@H]9Cn2cc(CNCCCC)nn2)O[C@@H]8Cn2cc(CNCCCC)nn2)O[C@@H]7Cn2cc(CNCCCC)nn2)O[C@@H]6Cn2cc(CNCCCC)nn2)O[C@@H]5Cn2cc(CNCCCC)nn2)O[C@@H]4Cn2cc(CNCCCC)nn2)nn1 | > 44 µM | > 50 µM | 0% | 0% | > 44 µM | > 50 µM | 0% | 0% | > 44 µM | 11 to 22 µM (≈ 23 to 45.9 µg/mL) | -0.9 | > 44 µM | 0% | > 44 µM | > 44 µM | 0% | > 44 µM | 11 µM (≈ 23 µg/mL) | > 44 µM
CCCCCCNCc1cn(C[C@H]2O[C@@H]3O[C@H]4[C@H](O)[C@@H](O)[C@@H](O[C@H]5[C@H](O)[C@@H](O)[C@@H](O[C@H]6[C@H](O)[C@@H](O)[C@@H](O[C@H]7[C@H](O)[C@@H](O)[C@@H](O[C@H]8[C@H](O)[C@@H](O)[C@@H](O[C@H]9[C@H](O)[C@@H](O)[C@@H](O[C@H]2[C@H](O)[C@H]3O)O[C@@H]9Cn2cc(CNCCCCCC)nn2)O[C@@H]8Cn2cc(CNCCCCCC)nn2)O[C@@H]7Cn2cc(CNCCCCCC)nn2)O[C@@H]6Cn2cc(CNCCCCCC)nn2)O[C@@H]5Cn2cc(CNCCCCCC)nn2)O[C@@H]4Cn2cc(CNCCCCCC)nn2)nn1 | 10 µM (≈ 22.8 µg/mL) | 15 µM | 64% | 4% | 42 µM (≈ 96 µg/mL) | 15 µM | 7% | 110% | 10 µM (≈ 22.8 µg/mL) | 3 to 10 µM (≈ 6.85 to 22.8 µg/mL) | -0.06 | 5 µM (≈ 11.4 µg/mL) | 0% | 10 µM (≈ 22.8 µg/mL) | 10 µM (≈ 22.8 µg/mL) | 25% | 21 µM (≈ 48 µg/mL) | 3 µM (≈ 6.85 µg/mL) | > 42 µM
CCCCCNCc1cn(C[C@H]2O[C@@H]3O[C@H]4[C@H](O)[C@@H](O)[C@@H](O[C@H]5[C@H](O)[C@@H](O)[C@@H](O[C@H]6[C@H](O)[C@@H](O)[C@@H](O[C@H]7[C@H](O)[C@@H](O)[C@@H](O[C@H]8[C@H](O)[C@@H](O)[C@@H](O[C@H]9[C@H](O)[C@@H](O)[C@@H](O[C@H]2[C@H](O)[C@H]3O)O[C@@H]9Cn2cc(CNCCCCC)nn2)O[C@@H]8Cn2cc(CNCCCCC)nn2)O[C@@H]7Cn2cc(CNCCCCC)nn2)O[C@@H]6Cn2cc(CNCCCCC)nn2)O[C@@H]5Cn2cc(CNCCCCC)nn2)O[C@@H]4Cn2cc(CNCCCCC)nn2)nn1 | 3 µM (≈ 6.56 µg/mL) | 20 µM | 0% | 0% | > 43 µM | 20 µM | 1% | 1% | 21 µM (≈ 45.9 µg/mL) | 3 to 5 µM (≈ 6.56 to 10.9 µg/mL) | -0.48 | 43 µM (≈ 94 µg/mL) | 0% | > 43 µM | > 43 µM | 0% | 21 µM (≈ 45.9 µg/mL) | 1 µM (≈ 2.19 µg/mL) | > 43 µM
CC(C)CCCNCc1cn(C[C@H]2O[C@@H]3O[C@H]4[C@H](O)[C@@H](O)[C@@H](O[C@H]5[C@H](O)[C@@H](O)[C@@H](O[C@H]6[C@H](O)[C@@H](O)[C@@H](O[C@H]7[C@H](O)[C@@H](O)[C@@H](O[C@H]8[C@H](O)[C@@H](O)[C@@H](O[C@H]9[C@H](O)[C@@H](O)[C@@H](O[C@H]2[C@H](O)[C@H]3O)O[C@@H]9Cn2cc(CNCCCC(C)C)nn2)O[C@@H]8Cn2cc(CNCCCC(C)C)nn2)O[C@@H]7Cn2cc(CNCCCC(C)C)nn2)O[C@@H]6Cn2cc(CNCCCC(C)C)nn2)O[C@@H]5Cn2cc(CNCCCC(C)C)nn2)O[C@@H]4Cn2cc(CNCCCC(C)C)nn2)nn1 | 5 µM (≈ 11.4 µg/mL) | – | 23% | 5% | 42 µM (≈ 96 µg/mL) | – | 7% | 56% | 10 µM (≈ 22.8 µg/mL) | 3 to 10 µM (≈ 6.85 to 22.8 µg/mL) | -0.15 | 10 µM (≈ 22.8 µg/mL) | 5% | 10 µM (≈ 22.8 µg/mL) | 5 µM (≈ 11.4 µg/mL) | 15% | 21 µM (≈ 48 µg/mL) | 3 µM (≈ 6.85 µg/mL) | > 42 µM
CC(C)CCNCc1cn(C[C@H]2O[C@@H]3O[C@H]4[C@H](O)[C@@H](O)[C@@H](O[C@H]5[C@H](O)[C@@H](O)[C@@H](O[C@H]6[C@H](O)[C@@H](O)[C@@H](O[C@H]7[C@H](O)[C@@H](O)[C@@H](O[C@H]8[C@H](O)[C@@H](O)[C@@H](O[C@H]9[C@H](O)[C@@H](O)[C@@H](O[C@H]2[C@H](O)[C@H]3O)O[C@@H]9Cn2cc(CNCCC(C)C)nn2)O[C@@H]8Cn2cc(CNCCC(C)C)nn2)O[C@@H]7Cn2cc(CNCCC(C)C)nn2)O[C@@H]6Cn2cc(CNCCC(C)C)nn2)O[C@@H]5Cn2cc(CNCCC(C)C)nn2)O[C@@H]4Cn2cc(CNCCC(C)C)nn2)nn1 | 11 µM (≈ 24.1 µg/mL) | – | 0% | 0% | > 43 µM | – | 0% | 0% | 21 µM (≈ 45.9 µg/mL) | 3 to 5 µM (≈ 6.56 to 10.9 µg/mL) | -0.57 | > 43 µM | 0% | > 43 µM | > 43 µM | 0% | 21 µM (≈ 45.9 µg/mL) | 1 µM (≈ 2.19 µg/mL) | > 43 µM
O[C@@H]1[C@@H](O)[C@H]2O[C@H]3[C@H](O)[C@@H](O)[C@@H](O[C@H]4[C@H](O)[C@@H](O)[C@@H](O[C@H]5[C@H](O)[C@@H](O)[C@@H](O[C@H]6[C@H](O)[C@@H](O)[C@@H](O[C@H]7[C@H](O)[C@@H](O)[C@@H](O[C@H]8[C@H](O)[C@@H](O)[C@@H](O[C@@H]1[C@@H](Cn1cc(CNCC9CCC9)nn1)O2)O[C@@H]8Cn1cc(CNCC2CCC2)nn1)O[C@@H]7Cn1cc(CNCC2CCC2)nn1)O[C@@H]6Cn1cc(CNCC2CCC2)nn1)O[C@@H]5Cn1cc(CNCC2CCC2)nn1)O[C@@H]4Cn1cc(CNCC2CCC2)nn1)O[C@@H]3Cn1cc(CNCC2CCC2)nn1 | > 43 µM | – | 0% | 0% | > 43 µM | – | 0% | 0% | > 43 µM | 5 to 11 µM (≈ 10.9 to 23.9 µg/mL) | -1 | > 43 µM | 0% | > 43 µM | > 43 µM | 0% | > 43 µM | 3 µM (≈ 6.52 µg/mL) | > 43 µM
OC[C@H]1O[C@@H]2O[C@H]3[C@H](O)[C@@H](O)[C@@H](O[C@H]4[C@H](O)[C@@H](O)[C@@H](O[C@H]5[C@H](O)[C@@H](O)[C@@H](O[C@H]6[C@H](O)[C@@H](O)[C@@H](O[C@H]7[C@H](O)[C@@H](O)[C@@H](O[C@H]8[C@H](O)[C@@H](O)[C@@H](O[C@H]1[C@H](O)[C@H]2O)O[C@@H]8CO)O[C@@H]7CO)O[C@@H]6CO)O[C@@H]5CO)O[C@@H]4CO)O[C@@H]3CO [BETADEX] | – | > 50 µM | – | – | – | > 50 µM | – | – | – | – | – | – | – | – | – | – | – | – | –
